High-throughput results as filed in PubChem.
This is a sample that favours compounds with a hit; in the whole collection about 2.9% have one here.
CRFR2-BP antag: antagonists of CRF-binding protein/CRF-R2 receptor complex; inhibition, % at 11.8 µM; AID 588475; 350,000 compounds, 0.59% hits; HEK293 CRF-R2/CRF-BP, CRF-induced calcium fluorescence;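 active = inhibition of the ligand-induced calcium signal above about 50% at the single tested concentration, limit read from the data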
NRP1-CendR mod: alters CendR peptide binding to human NRP-1 | O14786 | 360,000 compounds, 0.85% hits | FAM-RPARPAR peptide binding to NRP-1, fluorescence polarization | inhibition, % at 25 µM;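 active = inhibition or corrected inhibition above about 18%, plus a signal ratio from 0.5 to 1.5, limit read from the data, passing the limit was not always enough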
Target sequence (O14786 whole entry, looked up): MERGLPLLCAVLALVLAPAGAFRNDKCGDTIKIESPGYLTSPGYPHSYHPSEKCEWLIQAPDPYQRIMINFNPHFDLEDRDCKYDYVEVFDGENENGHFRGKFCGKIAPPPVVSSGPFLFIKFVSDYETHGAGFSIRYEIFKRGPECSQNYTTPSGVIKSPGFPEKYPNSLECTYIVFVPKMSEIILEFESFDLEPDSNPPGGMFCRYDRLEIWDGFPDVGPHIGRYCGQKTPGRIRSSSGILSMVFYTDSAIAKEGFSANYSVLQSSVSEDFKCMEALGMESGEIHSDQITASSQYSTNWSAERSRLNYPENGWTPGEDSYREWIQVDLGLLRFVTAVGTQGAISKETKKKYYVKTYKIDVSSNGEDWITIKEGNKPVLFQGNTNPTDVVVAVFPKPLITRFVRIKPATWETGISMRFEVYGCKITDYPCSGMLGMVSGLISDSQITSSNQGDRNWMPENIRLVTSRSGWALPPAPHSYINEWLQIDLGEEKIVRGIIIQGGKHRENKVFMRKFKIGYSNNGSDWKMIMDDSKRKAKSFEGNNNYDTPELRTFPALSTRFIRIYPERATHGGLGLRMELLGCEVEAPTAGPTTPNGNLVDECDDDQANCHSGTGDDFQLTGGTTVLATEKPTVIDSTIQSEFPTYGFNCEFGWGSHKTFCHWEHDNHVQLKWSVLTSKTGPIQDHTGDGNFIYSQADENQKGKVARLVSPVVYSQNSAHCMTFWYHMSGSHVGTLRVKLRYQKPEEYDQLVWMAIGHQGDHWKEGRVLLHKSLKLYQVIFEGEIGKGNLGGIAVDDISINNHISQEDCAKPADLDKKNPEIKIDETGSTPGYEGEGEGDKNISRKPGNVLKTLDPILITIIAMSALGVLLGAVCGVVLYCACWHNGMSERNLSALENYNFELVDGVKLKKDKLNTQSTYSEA
proKLK7 act: proKLK7 (human) activation, primary screen. purified proKLK7, EDANS-DABCYL substrate fluorescence; 100% is mature enzyme control, 0% vehicle. P49862. activation, % at 7 µM. AID 652039. 370,000 compounds, 0.9% hits;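 active = activation above the mean of all tested compounds plus 3 SD, computed per campaign excluding outliers beyond control limits, cut at about 13% in these data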
CRFR2-BP ag: agonists of human CRF-binding protein/CRF-R2 receptor complex; activation, % at 13.2 µM; HEK293 CRF-R2/CRF-BP, calcium dye fluorescence (FLIPR); percent of saturating CRF peptide response; AID 588473; 350,000 compounds, 0.46% hits;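 active = activation of at least 50%, plus an integration ratio under a set limit after plate pattern correction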;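 also: plate controls were neutral control wells without compound for no effect and CRF at EC100 for full effect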
Tn7 DDE FP: disrupts Tn7 cyclic peptide binding to fibrin D-Dimer-E complex. FP displacement of FITC-Tn7 peptide from fibrin DD(E); 0% = median of compound wells per plate. inhibition, % at 8.3 µM. 370,000 compounds, 0.13% hits. AID 720508;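 active = inhibition above the mean of compounds falling within the control limits plus 3 SD of them, cut at about 14% in these data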;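 also: 0% = plate median of compound wells and 100% = 10 µM Aha-Tn7 peptide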
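assay system = human clot-derived fibrin DD(E) complex | quantity = Fibrin-DD(E) at 2 µM final | timing = 10 min preincubation, 3 h with tracer, room temperature | signal = fluorescence polarization | measure = percent inhibition | benchmarks = high control wells with 10 µM unlabelled Aha-Tn7 peptide (full inhibition) | replicates = singlicate testing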
Tn6 DDE FP: inhibitors of Tn6 peptide binding to human fibrin DD(E). P02675. Fibrin DD(E) TRITC-Tn6 fluorescence polarization displacement. inhibition, % at 8.3 µM. 370,000 compounds, 0.21% hits;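 active = inhibition above a per-campaign cutoff: mean of compounds within control limits plus 3 SD, cut at about 15% in these data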;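 also: 0% = median of all compound wells on the plate and 100% = blocking peptide control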
Starred values were filed as active, the others as inactive; . = no result shown.

SMILES	CRFR2-BP antag	NRP1-CendR mod	proKLK7 act	CRFR2-BP ag	Tn7 DDE FP	Tn6 DDE FP
O=C(NC(C(=O)N/N=C/c1cccnc1)c1n[nH]c(=O)c2ccccc12)c1ccccc1 (stereo not drawn)	-58	7	-1	96*	4	-1
COc1ccccc1N1CCN(C2CCCN(C(=O)c3cscn3)C2)CC1 (stereo not drawn)	2	0	0	-1	-1	-2
COc1ccc(S(=O)(=O)N/N=C\c2ccc3c(c2)OCO3)c(OC)c1	17	30*	0	-4	-3	1
Cc1c(C)c2ccc(OCC(=O)N[C@@H](Cc3ccccc3)C(=O)O)cc2oc1=O	17	-20	0	2	-3	-2
CC1=CC(=O)C(C(C)C)=C/C1=N/OS(=O)(=O)c1ccccc1	-63	7	0	51*	-3	6
CN(CCCOC(=O)CC1C=CCC1)C1CN(Cc2cn(Cc3ccccc3Cl)nn2)S(=O)(=O)C1 (stereo not drawn)	.	.	-1	.	6	-9
COc1ccc(-c2nnc(SCC(=O)Nc3ccc(S(=O)(=O)Nc4cc(C)nc(C)n4)cc3)n2-c2ccc(OC)cc2)cc1	.	.	0	.	3	-5
COC(=O)c1ccc(CSc2nc3ccccc3c(=O)n2-c2ccccc2)o1	53*	-4	0	0	3	-4
COC(=O)C1CN(C2CCCC2)CCS(=O)(=O)N1Cc1cn(Cc2ccccc2)nn1 (stereo not drawn)	.	.	1	.	-3	3
CCCn1nc(-c2ccccc2)c2nc3ccccc3nc21	-43	.	1	106*	0	4
CCOC(=O)Cn1cc(CN2C(C(=O)OC)CN(Cc3ccccc3)CCS2(=O)=O)nn1 (stereo not drawn)	.	.	0	.	0	10
COC(=O)[C@]12C[C@H](CC(=O)NCc3cccs3)C(=O)N(Cc3ccc4c(c3)OCO4)C1=C[C@H](C(C)(C)C)O[C@@H]2C	.	.	0	.	6	1
COc1ccc(F)cc1S(=O)(=O)NCC(=O)NCc1cc(=O)n(C)c(=O)n1C	76*	6	0	0	1	10
C#CCCN([C@H](C(=O)OC)C(C)C)S(=O)(=O)c1ccccc1Br	.	.	0	.	-1	7
c1ccc(-c2c[nH]c3cccc(-c4cc5ccccc5o4)c23)cc1	.	.	-39	.	0	3
COc1ccc(CN2CN3Cc4cc(OC)ccc4C3CS2(=O)=O)cc1 (stereo not drawn)	.	.	-1	.	0	0
O=C(CN1C(=O)NC(Cc2ccccc2)C1=O)Nc1ccc(OC(F)(F)F)cc1 (stereo not drawn)	-16	34*	0	2	-7	2
CCOC(=O)C1=C(C)NC(=O)CC1c1ccccc1 (stereo not drawn)	-9	1	0	-1	1	2
CCOC(=O)c1sc(NC(=O)CN(CC(C)C)CC(C)C)c(C(=O)OCC)c1C	74*	-1	0	-1	1	0
CCc1cccc(CC)c1N1C(=O)C2=C(SCCCS2)C1=O	-127	0	0	137*	3	10
N/C(Cc1ccc(Cl)c(Cl)c1)=N\OC(=O)c1cccs1	25	7	1	0	-7	0
CN(C(=O)[C@@H]1CC=C[C@@H]2CCN(C3CCCCC3)C(=O)[C@@H]21)c1ccccc1	.	.	.	.	3	-6
COc1cccc(C2=CC(=O)CCC2)c1	11	11	3	-2	-4	-2
COc1ccc(C(=O)O)cc1NC(=S)NC(=O)c1ccc(-c2ccc(Cl)cc2)o1	86*	-36	1	-2	-5	0
CCC(=O)OCC(=O)N=c1sccn1Cc1ccccc1Cl	-14	26*	1	1	-3	-2
SMILES	CRFR2-BP antag	NRP1-CendR mod	proKLK7 act	CRFR2-BP ag	Tn7 DDE FP	Tn6 DDE FP
Cc1cccc(C(=O)NNC2=C(C(=O)C(F)(F)F)CCC2)c1O	48	58*	0	6	4	-6
C[C@@]12CCC3[C@@](CCC4[C@@]3(C)CCC[C@@]4(C)C(=O)O)(CC1=O)C2 (stereo partly drawn)	6	11	0	-1	-1	-3
COc1ccc(N(CC(=O)N/N=C/c2ccco2)S(=O)(=O)c2ccccc2)cc1Cl	-14	-4	0	-3	1	-2
CC(C)(C)OC(=O)[C@H](CCCCN)NC(=O)c1[nH]cnc1C(=O)N[C@@H](Cc1ccccc1)C(=O)OCc1ccccc1	0	28*	.	0	.	.
Cc1nn(-c2cc(C(F)(F)F)ccc2Cl)c2nc(C(Cl)(Cl)Cl)[nH]c(=O)c12	52*	12	0	0	-6	-6
CC(SCc1ccccc1)C(=O)Nc1ccc(F)cc1 (stereo not drawn)	11	9	0	-2	-6	-4
CCN(C(=O)CSc1nnc(-c2cccnc2)n1Cc1ccco1)c1ccccc1C	.	.	0	.	2	-2
O=C(CSc1n[nH]c(=O)[nH]c1=O)Nc1ccc(Br)cc1Br	3	31*	-1	0	1	1
COc1ccc(N2C(=O)c3cccc4cccc(c34)C2=O)cc1	-89	3	0	85*	-3	1
CC(C)(C)OC(=O)n1ccc2ccc(-c3ccc4cc[nH]c4c3)cc21	.	.	-4	.	2	3
COc1ccc(C(CCN2CCCCC2)c2c(OC)cc(OC)c3c(-c4ccccc4)cc(=O)oc23)cc1 (stereo not drawn)	-32	4	-3	59*	1	5
CCc1ccc(NC(=O)C(C)OC(=O)/C=C/c2ccc(O)c(OC)c2)cc1 (stereo not drawn)	-66	7	-4	92*	-4	0
O=C(c1ccco1)N(Cc1ccccc1)c1cccc([N+](=O)[O-])c1	27	0	0	-1	-3	2
CC1(Cc2ccc3c(c2)OCO3)NC(=O)NC1=O (stereo not drawn)	56*	7	0	-3	0	-8
CC1(c2ccc(OC(F)F)cc2)NC(=O)N(/N=C/c2c(O)ccc3ccccc23)C1=O (stereo not drawn)	-122	-3	-1	87*	4	4
CC(C)C[C@@H]1COc2cc(Br)ccc2S(=O)(=O)N1Cc1cn(Cc2ccco2)nn1	.	.	1	.	-2	-5
CCN(CC(=O)Nc1cccc(C(C)=O)c1)S(=O)(=O)c1ccc(C)cc1	0	43*	0	0	-4	2
COc1ccccc1/C=C/C=C1\Oc2c(ccc(O)c2CN2CCN(CCO)CC2)C1=O	-65	137	7	59*	-22	-4
CC1(NC(=O)C23CC4CC(CC(C4)C2)C3)CCS(=O)(=O)C1 (stereo not drawn)	-9	3	0	0	-7	-2
N#Cc1ccc(NC(=O)COC(=O)CSc2nnc(-c3ccc(Cl)cc3)o2)cc1	52*	6	-1	4	-5	-1
COC(=O)[C@]12C[C@H](CC(=O)NCCCN3CCCC3=O)C(=O)N(Cc3ccco3)C1=C[C@H](C(C)C)O[C@@H]2C1CC1	.	.	0	.	-2	-5
CCOC(=O)N1CCN(C(=O)COC(=O)c2oc3ccc(OC)cc3c2C)CC1	-9	23*	-6	0	-4	-4
